Test [1] addresses T1, DNA topoisomerase 1 (Homo sapiens) (UniProt P11387).
T1 sequence (whole entry): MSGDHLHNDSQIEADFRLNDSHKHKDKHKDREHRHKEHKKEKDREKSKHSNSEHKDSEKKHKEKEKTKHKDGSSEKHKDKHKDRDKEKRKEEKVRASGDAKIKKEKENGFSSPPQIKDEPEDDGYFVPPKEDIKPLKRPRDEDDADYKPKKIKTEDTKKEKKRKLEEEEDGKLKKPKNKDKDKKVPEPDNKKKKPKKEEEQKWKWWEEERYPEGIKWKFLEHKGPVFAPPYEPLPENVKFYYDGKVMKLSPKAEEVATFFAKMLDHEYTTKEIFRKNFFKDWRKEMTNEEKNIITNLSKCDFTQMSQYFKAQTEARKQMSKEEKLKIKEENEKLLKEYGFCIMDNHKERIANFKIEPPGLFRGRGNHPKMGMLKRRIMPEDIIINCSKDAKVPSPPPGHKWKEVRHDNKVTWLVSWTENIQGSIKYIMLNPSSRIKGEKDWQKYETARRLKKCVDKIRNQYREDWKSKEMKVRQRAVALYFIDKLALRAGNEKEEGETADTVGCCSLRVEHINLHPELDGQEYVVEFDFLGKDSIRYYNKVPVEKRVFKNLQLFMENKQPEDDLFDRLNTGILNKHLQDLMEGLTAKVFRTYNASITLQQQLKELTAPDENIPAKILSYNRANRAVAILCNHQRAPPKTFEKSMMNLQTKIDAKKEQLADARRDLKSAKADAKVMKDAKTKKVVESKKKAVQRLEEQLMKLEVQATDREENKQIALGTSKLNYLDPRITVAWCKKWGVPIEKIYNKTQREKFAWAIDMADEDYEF
Briefly: Inhibition of recombinant human topoisomerase 1-mediated DNA relaxation expressed in Saccharomyces cerevisiae TopI null strain RS190 at 80 uM using negatively supercoiled pUC18 as substrate pretreated with enzyme for 15 mins followed by substrate addition measured after 15 secs by agarose gel electrophoresis. An outline of the steps:
(§1)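 Human TopI was expressed from pHT143 (GAL promoter) in yeast RS190 and affinity-purified. Reactions used 110 ng/µL TopI and 0.5 µg supercoiled pUC18 in 20 µl buffer (20 mM Tris–HCl, 0.1 mM Na2EDTA, 10 mM MgCl2, 50 µg/mL acetylated BSA, 150 mM KCl, pH 7.5). Drug was mixed with enzyme before DNA was added, and reactions were stopped with SDS. Products were resolved on 1% agarose in TBE and stained with gel red.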

The target of test [2] is T1, DNA topoisomerase 1 (Homo sapiens). Kind of test: Inhibition of recombinant human topoisomerase 1-mediated DNA relaxation expressed in Saccharomyces cerevisiae TopI null strain RS190 at 80 uM using negatively supercoiled pUC18 as substrate pretreated with enzyme for 15 mins followed by substrate addition measured after 1 min by agarose gel electrophoresis. In outline: as §1

Test [3] shares this target. Briefly: Inhibition of recombinant human topoisomerase 1-mediated DNA relaxation expressed in Saccharomyces cerevisiae TopI null strain RS190 at 80 uM using negatively supercoiled pUC18 as substrate pretreated with enzyme for 15 mins followed by substrate addition measured after 3 mins by agarose gel electrophoresis. An outline of the steps:
as §1

The subject of a further test is A549. Kind of test: Antiproliferative activity against human A549 cells after 48 hrs by CCK-8 assay. The format is functional, cell-based. The conditions noted are these: A549, 48 h. In outline:
(§2)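 Cells seeded at 2-4 x 10^3 per well and grown overnight in 0.1 mL medium with 10% FBS at 37 °C under 5% CO2. Drugs were added on day 2 and cells incubated 48 h. CCK-8 was then added for 2 h at 37 °C and absorbance read at 450 nm. IC50 values were reported.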
A general note: Formazan colour is commonly taken as a measure of viable cells.

In the next test the test system is SK-OV-3. Briefly: Antiproliferative activity against human SKOV3 cells after 48 hrs by CCK-8 assay. The settings on record: SK-OV-3, 48 h. Format: functional, cell-based. An outline of the steps:
as §2

The next test has as its system HEK293. Kind of test: Antiproliferative activity against human HEK293 cells after 48 hrs by CCK-8 assay. The conditions noted are these: HEK293, 48 h.
A further test concerns MRC5. Kind of test: Antiproliferative activity against human MRC5 cells after 48 hrs by CCK-8 assay. The format is cell-based. The settings on record: MRC5, 48 h. In outline:
as §2

SMILES strings stand for the structures. pIC50: −log10 of the molar value.

By inhibition is commonly meant the drop in the measured response relative to a control, in per cent. For orientation: pIC50 means the IC50 on a negative log10 scale, so that one unit is a factor of ten. The low end stands for a high IC50, the high end for a low IC50.

`O=P(c1ccccc1)(c1ccccc1)c1cccc2c1N[C@H](c1ccc(C(F)(F)F)cc1)C[C@@H]2c1ccccc1`: the values for the inhibition in test [1], in test [2] and in test [3] were 61%, 56% and 16%, respectively. In addition, the pIC50 in the test with A549 is 6.30; in the test on SK-OV-3 it was less than 4.30; with HEK293, 4.55; in the test with MRC5, less than 4.30.
For `O=P(c1ccccc1)(c1ccccc1)c1cccc2c1N[C@H](c1ccc(F)cc1)C[C@@H]2c1ccc(F)cc1`, the values for the inhibition in test [1], in test [2] and in test [3] were 54%, 50% and 45%, respectively. The pIC50 with A549 was 6.60; in the test with SK-OV-3, 4.75; in the test with HEK293, 4.62; in the test with MRC5 it was less than 4.30.
For the molecule `O=P(c1ccccc1)(c1ccccc1)c1cccc2c(-c3ccccc3)cc(-c3ccccn3)nc12`, the inhibition in test [1] was determined as 58%; in test [2] it was 52%; in test [3], 11%. Moreover, the pIC50 with A549 was 5.53; in the test with SK-OV-3 it was 4.76; in the test on HEK293 it was 4.92; with MRC5 it was less than 4.30.
As for `COc1ccccc1[C@@H]1C[C@H](c2ccccc2)c2cccc(P(=O)(c3ccccc3)c3ccccc3)c2N1`, the pIC50 in the test on A549 was 6.68; in the test on SK-OV-3, less than 4.30; in the test with HEK293, 4.79; in the test with MRC5 it was less than 4.30.
Turning to `O=P(c1ccccc1)(c1ccccc1)c1cccc2c(-c3ccccc3)cc(-c3cccc4ccccc34)nc12`, the inhibition came to 89% in test [1], 87% in test [2] and 65% in test [3]. The negative-log IC50 (pIC50) in the test on A549 was 5.20; in the test on SK-OV-3, less than 4.30; with HEK293 it was 4.26; in the test on MRC5, less than 4.30.
Consider `Cc1ccc([C@H]2C[C@@H](c3ccccc3)Nc3c2cccc3P(=O)(c2ccccc2)c2ccccc2)cc1`, for which the inhibition in test [1] came out at 28%; in test [2], 25%; in test [3], 12%. The negative logarithm of the IC50 (pIC50) in the test with A549 is 5.92; in the test with SK-OV-3, less than 4.30; with HEK293, 4.55; in the test on MRC5, less than 4.30.
As for `Fc1ccc([C@@H]2C[C@H](c3ccccc3)c3cccc(P(=S)(c4ccccc4)c4ccccc4)c3N2)cc1`, the inhibition was found to be 41% in test [1], 39% in test [2] and 37% in test [3]. The negative-log IC50 (pIC50) with A549 is 6.57; with SK-OV-3, less than 4.30; with HEK293, less than 4.30; in the test with MRC5, less than 4.30.
For the molecule `O=P(c1ccccc1)(c1ccccc1)c1cccc2c1N[C@H](c1ccc(F)cc1)C[C@@H]2c1ccccc1`, the inhibition is 55% in test [1], 50% in test [2] and 16% in test [3]. Also, the pIC50 in the test on A549 was 5.57; with SK-OV-3, 4.62; in the test with HEK293, 4.58; in the test with MRC5 it was less than 4.30.
`O=P(c1ccccc1)(c1ccccc1)c1cccc2c1N[C@H](c1cccc3ccccc13)C[C@@H]2c1ccccc1`: the inhibition in test [1] came out at 63%; in test [2] it was 63%; in test [3], 45%. Besides, the pIC50 is 5.45 with A549, less than 4.30 in the test on SK-OV-3, less than 4.30 in the test with HEK293 and less than 4.30 with MRC5.
Regarding `O=P(c1ccccc1)(c1ccccc1)c1cccc2c(-c3ccccc3)cc(-c3ccc(C(F)(F)F)cc3)nc12`, the inhibition worked out at 31% in test [1], 28% in test [2] and 28% in test [3]. In addition, the pIC50 in the test on A549 was 5.99; in the test with SK-OV-3, 4.82; with HEK293, 4.71; in the test with MRC5, less than 4.30.
Take `O=P(c1ccccc1)(c1ccccc1)c1cccc2c(-c3ccc(F)cc3)cc(-c3ccc(F)cc3)nc12`: the inhibition was determined as 50% in test [1], 50% in test [2] and 13% in test [3]. Besides, the pIC50 with A549 was 5.42; with SK-OV-3 it was 5.17; in the test with HEK293, 4.90; with MRC5 it was less than 4.30.
With `O=P(c1ccccc1)(c1ccccc1)c1cccc2c(-c3ccccc3)cc(-c3ccc(F)cc3)nc12`, the inhibition in test [1] stood at 28%; in test [2], 28%; in test [3], 25%. For the same molecule, the pIC50 in the test on A549 is 5.65; in the test with SK-OV-3, 5.09; with HEK293, 4.77; in the test on MRC5, less than 4.30.
On to `O=P(c1ccccc1)(c1ccccc1)c1cccc2c1N[C@H](c1ccccc1)C[C@@H]2c1ccccc1`, for which the figures for the inhibition in test [1], in test [2] and in test [3] were 52%, 50% and 21%, respectively. Besides, the negative-log IC50 (pIC50) in the test on A549 is 5.76; in the test with SK-OV-3, less than 4.30; in the test on HEK293, less than 4.30; with MRC5, less than 4.30.
Regarding `COc1ccccc1-c1cc(-c2ccccc2)c2cccc(P(=O)(c3ccccc3)c3ccccc3)c2n1`, the inhibition in test [1] amounted to 90%; in test [2], 83%; in test [3] it was 63%. Moreover, the negative-log IC50 (pIC50) in the test on A549 was 5.51; with SK-OV-3, 4.88; with HEK293, 4.62; in the test with MRC5 it was less than 4.30.
`Fc1ccc([C@@H]2C[C@H](c3ccccc3)c3cccc(P(=S)(c4ccccc4)c4ccccc4)c3N2)cc1F`: the values for the inhibition in test [1], in test [2] and in test [3] were 57%, 50% and 49%, respectively. Moreover, the pIC50 in the test with A549 was 7.10; in the test on SK-OV-3, less than 4.30; in the test on HEK293, less than 4.30; in the test on MRC5, less than 4.30.
Regarding `O=P(c1ccccc1)(c1ccccc1)c1cccc2c(-c3ccccc3)cc(-c3ccccc3)nc12`, the inhibition in test [1] stood at 57%; in test [2] it was 57%; in test [3] it was 8%. Moreover, the pIC50 in the test with A549 is 5.92; with SK-OV-3, 4.84; in the test with HEK293 it was 4.86; in the test on MRC5, less than 4.30.
Take `COc1ccc([C@@H]2C[C@H](c3ccc(C)cc3)c3cccc(P(c4ccccc4)c4ccccc4)c3N2)cc1`: the inhibition in test [1], in test [2] and in test [3] was 52% in each case. Besides, the negative-log IC50 (pIC50) with A549 was 5.61; in the test with SK-OV-3, less than 4.30; with HEK293, less than 4.30; in the test with MRC5 it was less than 4.30.
With `FC(F)(F)c1ccc([C@@H]2C[C@H](c3ccccc3)c3cccc(P(=S)(c4ccccc4)c4ccccc4)c3N2)cc1`, the inhibition came out at 20% in test [1], 17% in test [2] and 17% in test [3]. For the same molecule, the pIC50 with A549 was 6.66; with SK-OV-3, less than 4.30; with HEK293, less than 4.30; in the test with MRC5 it was less than 4.30.
As to `Fc1ccc(-c2cc(-c3ccc(F)cc3)c3cccc(P(=S)(c4ccccc4)c4ccccc4)c3n2)cc1`, the pIC50 in the test on A549, with SK-OV-3, in the test with HEK293 and in the test with MRC5 was less than 4.30 throughout.
As to `FC(F)(F)c1ccc([C@@H]2C[C@H](c3ccccc3)c3cccc(P(c4ccccc4)c4ccccc4)c3N2)cc1`, the inhibition was determined as 61% in test [1], 61% in test [2] and 59% in test [3]. Besides, the pIC50 in the test on A549 was 4.79; with SK-OV-3 it was less than 4.30; with HEK293, less than 4.30; with MRC5, less than 4.30.
On to `S=P(c1ccccc1)(c1ccccc1)c1cccc2c(-c3ccccc3)cc(-c3ccccc3)nc12`, for which the results for the inhibition in test [1], in test [2] and in test [3] were 75%, 60% and 24%, respectively. Besides, the pIC50 in the test on A549, in the test with SK-OV-3, in the test with HEK293 and with MRC5 was less than 4.30 in each case.

For the origin of these results see ChEMBL document CHEMBL4196061, “Novel topoisomerase I inhibitors. Syntheses and biological evaluation of phosphorus substituted quinoline derivates with antiproliferative activity” (Eur J Med Chem, 2018).
